ChEMBL document CHEMBL4813947, “New dual ATP-competitive inhibitors of bacterial DNA gyrase and topoisomerase IV active against ESKAPE pathogens” (Eur J Med Chem, 2021)
pIC50: −log10 of the molar value. In brackets after ≈: the same amount, converted by molar mass.

Legend:
[1] = Inhibition of Escherichia coli topoisomerase assessed as reduction in relaxation of supercoiled pNO1 DNA measured after 30 mins by fluorescence assay
Outline: (§1)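 Enzyme run per an earlier-reported procedure; IC50 fitted from seven inhibitor concentrations, mean of three independent measurements.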

[2] = Inhibition of Staphylococcus aureus topoisomerase assessed as reduction in relaxation of supercoiled pNO1 DNA measured after 30 mins by fluorescence assay; outline: as §1
DNA gyrase [3] = target: DNA gyrase (Escherichia coli, UniProt P0AES4+P0AES6); assay: Inhibition of Escherichia coli DNA gyrase assessed as reduction in supercoiling of relaxed pNO1 DNA measured after 30 mins by fluorescence assay
DNA gyrase [4] = target: DNA gyrase (Staphylococcus aureus, UniProt P0A0K8+P20831); assay: Inhibition of Staphylococcus aureus DNA gyrase assessed reduction in supercoiling of relaxed pNO1 DNA measured after 30 mins by fluorescence assay
Staphylococcus aureus [5] = assay: Antibacterial activity against Staphylococcus aureus ATCC 29213 assessed as inhibition of bacterial growth by CLSI protocol based broth microdilution assay; format: functional
Staphylococcus aureus [6] = assay: Antibacterial activity against methicillin-resistant Staphylococcus aureus ATCC 43300 assessed as inhibition of bacterial growth by CLSI protocol based broth microdilution assay; format: functional
Outline: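 Minimum inhibitory concentration by standard serial broth microdilution following CLSI guidelines. Medium was MHBII broth (22 g/L powder: beef extract, casein acid hydrolysate, starch), with MHBII agar (14 g agar per L broth). Where noted, assayed without and with efflux pump substrate phenylalanine-arginine β-naphthylamide (PAβN).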

Enterococcus faecalis = assay: Antibacterial activity against Enterococcus faecalis ATCC 29212 assessed as inhibition of bacterial growth by CLSI protocol based broth microdilution assay; format: functional
Acinetobacter baumannii = assay: Antibacterial activity against Acinetobacter baumannii ATCC 17978 assessed as inhibition of bacterial growth by CLSI protocol based broth microdilution assay; format: functional
Pseudomonas aeruginosa = assay: Antibacterial activity against Pseudomonas aeruginosa ATCC 27853 assessed as inhibition of bacterial growth by CLSI protocol based broth microdilution assay; format: functional
Klebsiella pneumoniae = assay: Antibacterial activity against Klebsiella pneumoniae ATCC 10031 assessed as inhibition of bacterial growth by CLSI protocol based broth microdilution assay; format: functional
Escherichia coli = assay: Antibacterial activity against Escherichia coli ATCC 25922 assessed as inhibition of bacterial growth by CLSI protocol based broth microdilution assay; format: functional

pIC50 [1]	pIC50 (DNA gyrase [4])	SMILES	pIC50 [2]	pIC50 (DNA gyrase [3])	MIC (Staphylococcus aureus [5]) [µg/mL]	MIC (Staphylococcus aureus [6]) [µg/mL]	MIC (Enterococcus faecalis) [µg/mL]	MIC (Acinetobacter baumannii) [µg/mL]	MIC (Pseudomonas aeruginosa) [µg/mL]	MIC (Klebsiella pneumoniae) [µg/mL]	MIC (Escherichia coli) [µg/mL]
< 6.00	< 6.00	Cc1[nH]c(C(=O)Nc2nc3ccc(C#N)cc3s2)c(Cl)c1Cl	< 6.00	< 6.00	–	–	–	–	–	–	–
6.66	7.77	Cc1[nH]c(C(=O)Nc2nc3c(OCCN4CCOCC4)cc(C(=O)O)cc3s2)c(Cl)c1Cl	7.18	> 8.00	–	–	–	–	–	–	–
6.59	> 8.00	Cc1[nH]c(C(=O)Nc2nc3c(OCc4ccc(C(=O)O)cc4)cc(C(=O)O)cc3s2)c(Cl)c1Cl	7.92	> 8.00	–	–	–	–	–	–	–
< 6.00	7.32	Cc1[nH]c(C(=O)Nc2nc3c(OCCN)cc(C(=O)O)cc3s2)c(Cl)c1Cl	6.80	> 8.00	–	–	–	–	–	–	–
< 6.00	6.51	Cc1[nH]c(C(=O)Nc2nc3ccc(C(=O)NCC#N)cc3s2)c(Cl)c1Cl	< 6.00	–	–	–	–	–	–	–	–
< 6.00	< 6.00	Cc1[nH]c(C(=O)Nc2nc3c(OCc4ccccc4)cc(C#N)cc3s2)c(Cl)c1Cl	< 6.00	< 6.00	–	–	–	–	–	–	–

Second part, the molecule before the results:

SMILES	pIC50 [1]	pIC50 (DNA gyrase [4])	pIC50 [2]	pIC50 (DNA gyrase [3])	MIC (Staphylococcus aureus [5]) [µg/mL]	MIC (Staphylococcus aureus [6]) [µg/mL]	MIC (Enterococcus faecalis) [µg/mL]	MIC (Acinetobacter baumannii) [µg/mL]	MIC (Pseudomonas aeruginosa) [µg/mL]	MIC (Klebsiella pneumoniae) [µg/mL]	MIC (Escherichia coli) [µg/mL]
O=C(O)c1ccc2nc(NC(=O)c3cc(Cl)c(Cl)[nH]3)sc2c1	6.55	6.30	< 6.00	–	–	–	–	–	–	–	–
COc1cc(C(=O)O)cc2sc(NC(=O)c3[nH]c(C)c(Cl)c3Cl)nc12	6.80	7.36	6.41	> 8.00	2 (≈ 5 µM)	0.5 (≈ 1.25 µM)	0.25 (≈ 0.625 µM)	16 (≈ 40 µM)	64 (≈ 160 µM)	2 (≈ 5 µM)	64 (≈ 160 µM)
Cc1[nH]c(C(=O)Nc2nc3cc(O)c(C(=O)O)cc3s2)c(Cl)c1Cl	7.02	7.21	7.34	> 8.00	16 (≈ 41.4 µM)	4 (≈ 10.4 µM)	1 (≈ 2.59 µM)	> 64	> 64	8 (≈ 20.7 µM)	> 64
Cc1[nH]c(C(=O)Nc2nc3ccc(C(=O)O)cc3s2)c(Cl)c1Cl	6.30	–	7.18	–	1 (≈ 2.7 µM)	0.125 (≈ 0.338 µM)	0.125 (≈ 0.338 µM)	4 (≈ 10.8 µM)	8 (≈ 21.6 µM)	1 (≈ 2.7 µM)	4 (≈ 10.8 µM)
Cc1[nH]c(C(=O)Nc2nc3ccc(C(=O)O)cc3s2)c(Cl)c1Br	6.66	7.62	7.21	> 8.00	0.125 (≈ 0.301 µM)	2 (≈ 4.82 µM)	0.0625 (≈ 0.151 µM)	4 (≈ 9.65 µM)	8 (≈ 19.3 µM)	2 (≈ 4.82 µM)	> 64
Cc1[nH]c(C(=O)Nc2nc3c(OCc4ccccc4)cc(C(=O)NCC#N)cc3s2)c(Cl)c1Cl	< 6.00	6.74	< 6.00	> 8.00	4 (≈ 7.78 µM)	4 (≈ 7.78 µM)	16 (≈ 31.1 µM)	> 64	> 64	> 64	> 64
Cc1[nH]c(C(=O)Nc2nc3c(O)cc(C(=O)O)cc3s2)c(Cl)c1Cl	6.89	7.66	6.92	> 8.00	16 (≈ 41.4 µM)	4 (≈ 10.4 µM)	2 (≈ 5.18 µM)	> 64	> 64	4 (≈ 10.4 µM)	> 64
Cc1[nH]c(C(=O)Nc2nc3c(OCCN4CCOCC4)cc(C(=O)NCC#N)cc3s2)c(Cl)c1Cl	< 6.00	7.00	6.28	> 8.00	–	–	–	–	–	–	–
Cc1[nH]c(C(=O)Nc2nc3ccc(C(=O)NCCC(=O)O)cc3s2)c(Cl)c1Cl	6.68	7.15	7.40	> 8.00	32 (≈ 72.5 µM)	8 (≈ 18.1 µM)	2 (≈ 4.53 µM)	> 64	> 64	8 (≈ 18.1 µM)	> 64
Cc1[nH]c(C(=O)Nc2nc3c(OCc4ccccc4)cc(-c4nnn[nH]4)cc3s2)c(Cl)c1Cl	–	7.59	7.05	–	4 (≈ 7.99 µM)	4 (≈ 7.99 µM)	0.125 (≈ 0.25 µM)	> 64	> 64	> 64	> 64
